Reference: ChEMBL document CHEMBL2069261, “Click-based synthesis of triazolobithiazole ΔF508-CFTR correctors for cystic fibrosis” (Bioorg Med Chem, 2012)
Active and inactive are the calls of the source. The calls are words filed in the database; no cut-off is given here.

Experiments:
[1] = target: Cystic fibrosis transmembrane conductance regulator (Homo sapiens, UniProt P13569, F508DEL); experiment: (§1) Corrector activity at human CFTR deltaF508 mutant expressed in FRT cells stimulated forskolin and potentiator genistein with assessed as iodide influx incubated for 24 hrs; type: cell-based
Outline: (§2)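 Epithelial cells co-expressing ΔF508-CFTR and a fluorescent halide sensor were treated with compound for 24 h across a dose range. They were then stimulated with forskolin (cAMP agonist) plus genistein (potentiator), and I⁻ influx was read from the sensor. Vmax and EC50 were taken from the dose-response curves. n=4, with S.E. reported.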

[2] = Lipophilicity, log P of the compound; type: physicochemical; settings: octanol/water
Outline: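 LogP was estimated from HPLC retention times. The capacity factor was calculated and correlated to logP values.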

[3] = tested on: Cystic fibrosis transmembrane conductance regulator (Homo sapiens), P13569 [F508del]; experiment: as §1; type: cell-based; outline: as §2
Chain of Cystic fibrosis transmembrane conductance regulator (Homo sapiens), P13569 [F508del] (P13569 as listed by the source): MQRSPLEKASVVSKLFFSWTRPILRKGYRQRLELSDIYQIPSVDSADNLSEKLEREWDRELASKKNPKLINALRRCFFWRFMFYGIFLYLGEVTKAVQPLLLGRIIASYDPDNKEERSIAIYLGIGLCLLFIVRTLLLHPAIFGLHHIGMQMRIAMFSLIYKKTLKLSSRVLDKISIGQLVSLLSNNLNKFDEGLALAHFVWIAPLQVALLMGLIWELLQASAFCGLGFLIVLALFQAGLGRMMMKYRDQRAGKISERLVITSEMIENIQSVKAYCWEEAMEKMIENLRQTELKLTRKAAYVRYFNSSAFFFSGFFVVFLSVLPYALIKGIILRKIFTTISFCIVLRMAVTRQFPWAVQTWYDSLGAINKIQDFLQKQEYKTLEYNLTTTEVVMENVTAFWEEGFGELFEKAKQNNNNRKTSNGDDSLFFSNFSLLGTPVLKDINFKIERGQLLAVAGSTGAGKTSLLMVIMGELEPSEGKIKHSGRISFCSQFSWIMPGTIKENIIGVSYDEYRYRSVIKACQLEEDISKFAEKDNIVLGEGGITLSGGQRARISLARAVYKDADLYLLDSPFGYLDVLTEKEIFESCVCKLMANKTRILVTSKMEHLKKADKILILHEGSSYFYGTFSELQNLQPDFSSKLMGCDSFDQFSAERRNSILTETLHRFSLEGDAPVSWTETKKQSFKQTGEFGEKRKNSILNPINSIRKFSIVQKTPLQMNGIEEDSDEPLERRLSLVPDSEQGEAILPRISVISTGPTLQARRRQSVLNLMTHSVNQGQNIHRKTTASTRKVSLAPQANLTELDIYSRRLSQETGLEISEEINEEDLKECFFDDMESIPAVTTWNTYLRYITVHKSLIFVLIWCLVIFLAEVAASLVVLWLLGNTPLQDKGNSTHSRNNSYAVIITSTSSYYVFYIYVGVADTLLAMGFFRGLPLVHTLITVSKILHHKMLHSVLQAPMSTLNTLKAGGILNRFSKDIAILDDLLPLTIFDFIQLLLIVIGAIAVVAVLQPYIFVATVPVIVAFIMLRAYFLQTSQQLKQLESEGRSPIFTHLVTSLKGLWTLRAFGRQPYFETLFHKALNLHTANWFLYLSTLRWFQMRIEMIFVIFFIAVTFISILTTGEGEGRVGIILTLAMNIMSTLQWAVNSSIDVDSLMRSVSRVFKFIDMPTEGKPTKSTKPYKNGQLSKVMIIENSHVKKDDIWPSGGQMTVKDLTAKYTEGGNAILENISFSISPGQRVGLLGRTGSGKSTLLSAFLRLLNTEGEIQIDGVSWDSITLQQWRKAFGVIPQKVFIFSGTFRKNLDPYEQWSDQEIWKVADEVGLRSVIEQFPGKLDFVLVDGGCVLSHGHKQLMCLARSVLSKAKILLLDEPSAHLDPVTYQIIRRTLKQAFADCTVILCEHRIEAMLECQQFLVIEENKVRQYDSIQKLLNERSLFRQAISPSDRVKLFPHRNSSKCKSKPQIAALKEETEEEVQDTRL

Chain of Cystic fibrosis transmembrane conductance regulator (P13569 as listed by the source): as above

SMILES	EC50 [1]	logP ([2]; read-out: logP)	Activity [3]	logP [2]
CNc1nc(-c2sc(NC(=O)C(C)(C)C)nc2C)c(-n2cc(-c3ccccc3)nn2)s1	4.9 µM	–	–	–
COc1ccc(Cl)cc1Nc1nc(-c2sc(NC(=O)C(C)(C)C)nc2C)c(-n2cc(CO)nn2)s1	1.6 µM	4.8	–	–
COc1ccc(Cl)cc1Nc1nc(-c2sc(NC(=O)c3ccccc3)nc2C)cs1	–	–	Active	5.96
COC(=O)c1cn(-c2sc(Nc3cc(Cl)ccc3OC)nc2-c2sc(NC(=O)C(C)(C)C)nc2C)nn1	4.6 µM	4.8	–	–
COc1ccc(Cl)cc1Nc1nc(-c2sc(NC(=O)C(C)(C)C)nc2C)c(-n2cc(C(=O)O)nn2)s1	–	4.8	–	–
Cc1nc(NC(=O)C(C)(C)C)sc1-c1nc(N)sc1-n1cc(-c2ccccc2)nn1	1.5 µM	–	–	–
COc1ccc(Cl)cc1Nc1nc(-c2sc(NC(=O)C(C)(C)C)nc2C)c(-n2cc(-c3ccccc3)nn2)s1	0.14 µM	–	–	–
